Bioassay records (PubChem BioAssay)
The list is not random: actives were taken first. Their share in the collection is about 2.2%.
DNMT1 inh: DNMT1 (human) enzyme inhibition | DNMT1 molecular beacon, Hinp1I cleavage, fluorescence | P26358 | hit rate 0.83% among 360,000 | inhibition (reported as % activation of signal), % at 10 µM; in the data active means inhibition above about 50%
STEP block: STEP (human) phosphatase inhibition | P54829 | recombinant STEP, OMFP fluorogenic substrate, fluorescence | inhibition, % at 20 µM | hit rate 0.25% among 360,000 | AID 588621;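 active means inhibition at 20 µM, scaled per plate between control wells, above about 37%, limit read from the data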;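 further: 0% = DMSO with enzyme and substrate and 100% = substrate only without enzyme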
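System: isolated STEP enzyme; schedule: 20 min enzyme reaction at room temperature, protected from light; medium: Bis-Tris buffer pH 6.0, 2.5 mM DTT, 0.005% Tween 20; signal: fluorescence, 480/540 nm; dosing: single compound dose of 20 µM, 1% DMSO final; also added: OMFP substrate, 25 µM final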
Scp-1 inhibitor: blocks human Scp-1 phosphatase activity; inhibition, % at 20 µM; hit rate 0.88% among 340,000; Recombinant Scp1, phosphopeptide, malachite green phosphate absorbance; AID 493091;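 active means inhibition above about 50% at 20 µM, limit read from the data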;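 further: plate controls were DMSO wells with enzyme for no effect and wells lacking enzyme for full effect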
Target sequence (Q9GZU7 76-261 limits assumed): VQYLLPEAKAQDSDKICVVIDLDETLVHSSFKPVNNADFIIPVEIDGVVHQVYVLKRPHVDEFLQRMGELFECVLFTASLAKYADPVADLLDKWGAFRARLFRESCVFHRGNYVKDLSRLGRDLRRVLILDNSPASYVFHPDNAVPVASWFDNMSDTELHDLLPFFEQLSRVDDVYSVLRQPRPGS
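Test system: SCP-1 catalytic domain; Buffer or medium: Acidic Tris acetate buffer with magnesium and detergent; Also added: Phosphorylated 17-residue peptide substrate; Compound: single 20 µM dose, 1% DMSO; Schedule: enzyme reaction 45 min at room temperature, colour 5 min, stabilisation 30 min; Signal: Phosphate-binding colour reagent, absorbance read at 630 nm.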
LMPTP inh: LMPTP (human) inhibition | P24666 | recombinant LMPTP-A, OMFP fluorogenic substrate, fluorescence intensity | inhibition, % at 20 µM | hit rate 0.22% among 360,000;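 active means compounds that cut the enzyme signal by at least half of the control window in the single-dose screen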;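 further: plate controls were DMSO wells with enzyme plus substrate for no effect and substrate without enzyme for full effect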
Target sequence (P24666 whole entry, looked up): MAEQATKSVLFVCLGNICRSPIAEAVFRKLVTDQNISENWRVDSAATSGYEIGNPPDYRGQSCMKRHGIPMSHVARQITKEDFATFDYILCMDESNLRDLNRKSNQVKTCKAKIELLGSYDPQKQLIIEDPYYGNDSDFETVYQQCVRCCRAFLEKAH
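material = LMPTP-A | quantity = 0.625 nM enzyme | reagent = OMFP substrate, 400 µM final | buffer or medium = Bis-Tris pH 6.0, DTT, detergent | detection = endpoint fluorescence intensity from OMFP dephosphorylation | dosing = single 20 µM dose | read-out basis = % inhibition relative to no-enzyme and uninhibited control wells | control set = no-enzyme and uninhibited controls | timing = 50 min at room temperature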
GRK2 aptamer HTS: inhibitors of human GRK2 displacing RNA aptamer; P25098; bead flow cytometry, FAM-aptamer displacement from GRK2; inhibition of aptamer binding, % at 10 µM; hit rate 0.59% among 330,000; AID 488847;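 active means inhibition of aptamer binding above 40%, roughly 3 SD of noise, on plates passing a quality check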;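 further: median bead fluorescence of bound FAM aptamer so fluorescent compounds give negative values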
SUMO1 PPI mod: SUMO1-SIM interaction modulation. P63165. SUMO1 binding to a labelled peptide, TR-FRET, 1 h. inhibition, % at 20 µM. hit rate 0.33% among 360,000. AID 602429; in the data active means inhibition above about 37%
Target sequence (P63165 whole entry, looked up): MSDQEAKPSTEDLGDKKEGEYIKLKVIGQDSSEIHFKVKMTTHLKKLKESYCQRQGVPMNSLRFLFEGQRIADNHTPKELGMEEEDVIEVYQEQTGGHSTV
GRK2 inh confirm: human GRK2 inhibition confirmation, cherry pick 1 | shares compounds with GRK2 aptamer HTS | bead-bound GRK2, FAM-aptamer displacement, flow cytometry | aptamer displacement, % at 10 µM | hit rate 4% among 2,000 | AID 504451;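 active means aptamer displacement above 40%, near three times the noise of non-fluorescent compounds, on plates passing quality checks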;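 further: negative values mostly reflect intrinsic compound fluorescence rather than true enhancement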
Aptamer quench SP: counter-screen for GRK2 aptamer inhibitors: fluorescent aptamer quenchers. fluorescence response (% of DMSO), % at 10 µM. shares compounds with GRK2 aptamer HTS. 2,000 tested, under 10 active. Carboxyfluorescein RNA aptamer on beads, flow cytometry quenching; active compounds read low;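 active means compounds that quench the bead-bound fluorescent RNA probe, cutting fluorescence to under half of the solvent control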;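 further: counterscreen run without GRK2 so only probe quenching by compound is measured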
GRK2 CP2: human GRK2 inhibition confirmation, cherry pick 2; shares compounds with GRK2 aptamer HTS; bead-bound GRK2, FAM-aptamer displacement, flow cytometry; inhibition of aptamer binding, % at 10 µM; 360 tested, under 10 active; AID 504782;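 active means inhibition of aptamer binding above 40%, about triple the noise seen with nonglowing compounds, on plates passing quality control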;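 further: negative values mostly come from compounds that fluoresce themselves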
FAM quench SP: quenches fluorescent RNA aptamer, GRK2 hit artifact | shares compounds with GRK2 aptamer HTS | carboxyfluorescein RNA aptamer beads, flow cytometry quenching; active compounds read low | fluorescence response vs DMSO, % at 10 µM | 360 tested, under 10 active;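 active means response vs DMSO under 50%, meaning signal dropped by over half, treated as fluorescence quencher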;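 further: labelled aptamer on streptavidin beads without GRK2 as a quench counter-screen; 100% = bead fluorescence of DMSO wells and lower means quenching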
Active calls of the source: *; x = no result shown.

SMILES | DNMT1 inh | STEP block | Scp-1 inhibitor | LMPTP inh | GRK2 aptamer HTS | SUMO1 PPI mod | GRK2 inh confirm | Aptamer quench SP | others
COc1ccc(C)cc1NC(=O)c1ccc2c(c1)C(=O)N(Cc1ccncc1)C2=O | -4 | -2 | -6 | 2 | 79* | -13 | 2 | 95
CN(C(=O)c1ccccc1C(=O)OCC(=O)c1ccccc1)c1ccccc1 | 2 | -3 | -14 | -9 | 75* | -19 | -18 | 98
COC(=O)c1ccc(OC(=O)/C=C/c2ccco2)cc1 | 17 | 11 | 10 | 7 | 5 | -34 | x | x
CCOC(=O)/C(=C/C=C1\Sc2cc(C)c(C)cc2N1CC)C(C)=O | 48 | -47 | 8 | 12 | x | -40 | x | x
CC(=O)Nc1sc(N/N=C\c2ccc(O)cc2)nc1-c1cccs1 | -12 | -2 | 2 | 0 | 81* | -11 | 1 | 106
CCOc1ccc(C(C)NC(=O)C2CCC2)cc1 (stereo unspecified) | -1 | 0 | -4 | -1 | 100* | -1 | x | x | GRK2 CP2=-10;FAM quench SP=101
CC(C)NC(=O)Nc1ccc2c(c1)C(=O)N([C@@H](C)CO)C[C@H](C)[C@H](CN(C)S(=O)(=O)c1ccccc1)OCCCC[C@H](C)O2 | 1 | 0 | x | -1 | x | 0 | x | x
Cc1cc(/C=N\NC(=O)COc2cccc3cccnc23)c(C)n1-c1ccc(Br)cc1 | -16 | 4 | -2 | 4 | 55* | -2 | -8 | 123
N#C/C(=C\c1cccn1S(=O)(=O)c1cccc([N+](=O)[O-])c1)S(=O)(=O)c1ccc(F)cc1 | -1 | 0 | x | -1 | x | -14 | x | x
Cc1nn(-c2ccccc2)c2c1C(=O)N(Cc1ccccc1)C(=O)C(C)(C)C2 | -4 | 2 | -4 | -1 | 44* | -3 | -1 | 95
C#CCNC(=O)C[C@@H]1C[C@@]2(C(=O)OCC)CCCC=C2N(CCCCCCCC)C1=O | x | x | x | 2 | x | 3 | x | x
Cc1ccccc1N1CC(C(=O)N2CCCCCC2)CC1=O (stereo unspecified) | 0 | 0 | -7 | 1 | 65* | -7 | -2 | 98
CCOC(=O)c1cccc(NC(=O)CNC(=O)C2CCCCC2)c1 | 4 | -1 | 3 | -2 | 54* | -6 | -1 | 97
Cc1cccc(C)c1NC(=O)C(c1cc2ccccc2o1)N1CCN(C)CC1 (stereo unspecified) | x | x | x | -3 | x | -2 | x | x
CCCNS(=O)(=O)c1ccc(CCC(=O)N2CCOCC2)cc1 | 3 | 0 | -8 | 0 | 61* | -5 | -13 | 96
COc1ccccc1-c1cnc(C(O)c2ccc(CN3CCCCC3)cc2)[nH]1 (stereo unspecified) | 6 | 3 | x | 0 | x | 16 | x | x
CC1CCCN(S(=O)(=O)c2ccc(NC(=O)C3CC(=O)N(c4ccccc4)C3)cc2)C1 (stereo unspecified) | 3 | 2 | -5 | -1 | 100* | 3 | 3 | 102
CCOc1c2c(nc3ccc(Cl)cc13)CCC2 | 3 | -4 | -6 | 1 | 2 | -2 | x | x | GRK2 CP2=18;FAM quench SP=104
C=C1CCN(C(CC(C)C)C(=O)OC)S(=O)(=O)c2ccccc21 (stereo unspecified) | 0 | -2 | 1 | 0 | 1 | -3 | x | x
O=C(Cn1c(NCCO)nc2ccccc21)NCC1CCCO1 (stereo unspecified) | 0 | -2 | -1 | 1 | 100* | 2 | -2 | 95
CCN(CC)CC(=O)Nc1cccc2c1C(=O)c1ccccc1C2=O | 26 | 2 | -4 | 1 | 2 | -15 | x | x
Cc1ccc(S(=O)(=O)N2[C@H](CC(=O)c3ccc(F)cc3)OC[C@@H]2C)cc1 | x | x | x | 0 | x | 3 | x | x
